# Screening data (PubChem BioAssay)
# PGC1a acetyl up: compounds raising PGC1a acetylation signal, primary screen, PGC1a modulator project, cell-based, U2OS, AlphaScreen, signal-increasing mode; activation, % at 15.6 µM; overnight; hit rate 0.21% among 350,000;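 active = every replicate reaching activation of at least 50%, whatever the mean replicate activation; inconclusive = replicates that disagree or another doubt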;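 note: hits raise the AlphaScreen acetylation signal above neutral controls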
#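 detection = AlphaScreen lysate read | assay system = U2OS cells expressing flag-PGC1a plus GCN5 | input = 7000 cells/well | dosing = one concentration | times = compound overnight at 37 °C, each detection step 1 h RT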
# G6PC hep suppr: suppressors of forskolin-stimulated G6PC mRNA, dose response, PGC-1a acetylation activator project, cell-based, hepatocytes, RT-qPCR, cherry-picked samples; shares compounds with PGC1a acetyl up; primary mouse hepatocytes; G6PC suppression (normalized activity, % of positive control; higher = more suppression), % at 26 µM; 240 tested, under 10 active; AID 743463, 2014;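 active = dose curves showing G6PC suppression whose half-maximal dose is at most twice the top valid dose; inconclusive = flat curves with moderate negative activity, or unreliable fits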;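 note: G6PC expression relative to GAPDH housekeeping gene as delta delta Ct; 0% = median of neutral control wells and 100% = median of positive control wells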
# PCK1 hep suppr: suppression of PCK1 mRNA in primary hepatocytes, dose response, PGC-1a acetylation activator project, cell-based, primary mouse hepatocytes, RT-qPCR, cherry-pick; shares compounds with PGC1a acetyl up; forskolin-stimulated; PCK1 expression decrease, unspecified at 26 µM; 230 tested, under 10 active; AID 743465, 2014;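 active = compounds lowering PCK1 expression whose fitted half-maximal concentration is at most twice the top tested dose; inconclusive = flat fit with moderate opposite-direction effect, or poor fit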;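 note: values are delta delta Ct of PCK1 relative to GAPDH; higher delta delta Ct means lower PCK1 expression so positive values indicate hits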
# PGC1a hep suppr: suppression of PGC-1a mRNA in primary hepatocytes, dose response, PGC-1a acetylation activator project, cell-based, primary mouse hepatocytes, RT-qPCR, cherry-pick | max activity (PGC-1a expression decrease), % | shares compounds with PGC1a acetyl up | PGC-1a mRNA qPCR, forskolin; top dose 26 µM | 240 tested, under 10 active;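 active = compound lowering PGC-1a expression with fitted half-maximal concentration at most twice its top tested dose; inconclusive = flat curve with moderate opposite-direction effect, or poor fit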;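 note: 0% = neutral control wells median and 100% = positive control wells median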
# An asterisk follows results filed as active; i = inactive; ? = inconclusive. Only a sample is shown.
SMILES,PGC1a acetyl up,others
C=C1C(=O)O[C@@H]2C[C@@H](C)[C@H]3C=CC(=O)[C@]3(O)C[C@@H]12,79*,
C=C1C(=O)OC2C1CCC(C)C1(O)C=CC(=O)C21C (centres undefined),115*,
CC1=CC2OC3CC4OC(=O)C=CC=CC(C(C)O)OCC(O)C5(C)OC5C(=O)OCC2(CC1O)C4(C)C31CO1 (centres undefined),-87,
Cc1cccc(C)c1-n1nnnc1C(c1cccs1)N1CCC(n2c(=O)[nH]c3ccccc32)CC1 (centres undefined),?,G6PC hep suppr=401;PCK1 hep suppr=251;PGC1a hep suppr=377
COCCCn1c(N)c(C(=O)Nc2ccccc2)c2nc3ccccc3nc21,51*,
Cc1cccc(C)c1-n1nnnc1C(c1ccccc1OC(F)(F)F)N1CCC(n2c(=O)[nH]c3ccccc32)CC1 (centres undefined),61*,G6PC hep suppr=i;PCK1 hep suppr=1187;PGC1a hep suppr=136
COc1ccc(Oc2cc(NC(=O)c3nn(C)cc3[N+](=O)[O-])cc([N+](=O)[O-])c2)cc1,-78,
CC(=O)OC1(C)CC(C)C(=O)C(C(O)CC2CC(=O)NC(=O)C2)C1 (centres undefined),-93,
O=c1c2ccccc2nc(/C=C/c2ccc([N+](=O)[O-])o2)n1-c1ccc(O)cc1,144*,
CC(N)C(=O)NC1C2C(=C(O)CC(O)C2O)C(=O)OC1(C)C(Cl)Cl (centres undefined),-74,
CNCC(=O)c1ccc(O)c(O)c1,-55,
CCC1(OC(=O)CN)C(=O)OCc2c1cc1n(c2=O)Cc2cc3ccccc3nc2-1 (centres undefined),-43,
c1cc(CNCCc2ccc3c(c2)OCO3)ccn1,-46,
C=C1C(=O)O[C@@H]2C[C@@H](C)[C@@H]3C=CC(=O)[C@@]3(C)[C@@H](O)[C@H]12,-47,
CN(C)CCN=Cc1c(O)n(Cc2ccco2)c(=O)[nH]c1=O,82*,
COc1ccc(-n2nnnc2C(CCc2ccccc2)N2CCC(n3c(=O)[nH]c4ccccc43)CC2)cc1 (centres undefined),-55,
NC1C2CN3CCN(C2)CC1(c1ccccc1)C3 (centres undefined),-52,
C[C@@H]1O[C@@H](O[C@@H]2C=C3CC[C@@H]4C(CC[C@]5(C)[C@@H](c6ccc(=O)oc6)CC[C@]45O)[C@@]3(C)CC2)[C@H](O)[C@H](O)[C@H]1O (some centres undefined),-67,
O=C1NCN(c2ccccc2)C12CCN(C(c1cccc3ccccc13)c1nnnn1C1CCCCC1)CC2 (centres undefined),67*,G6PC hep suppr=-9;PCK1 hep suppr=45;PGC1a hep suppr=?
O=C1/C(=C/c2ccccc2)C[C@@]2(O)[C@H]3Cc4ccc(O)c5c4[C@@]2(CCN3CC2CC2)C1O5 (some centres undefined),-45,
CC(=O)OCC12CC(OC(=O)CC(C)C)C(C)=CC1OC1C(O)C(OC(C)=O)C2(C)C12CO2 (centres undefined),-74,
CCCN(CCC)[C@@H]1CCc2cccc(O)c2C1,-42,
C[C@H]1[C@@H](OS(=O)(=O)O)C[C@@H]2C[C@H]([C@@H](O)c3cc(=O)[nH]c(=O)[nH]3)NC3=NC[C@H]1N32,-94,
C=C1C(=O)OC2CC(C)C3C=CC(=O)C3(C)C(O)C12 (centres undefined),-42,
COc1ccc(CC2NCC(O)C2OC(C)=O)cc1 (centres undefined),-92,
SMILES,PGC1a acetyl up,others
C=C1C(=O)OC2CC3(C)OC3C3OC3C3=CC(OC3=O)C12 (centres undefined),85*,
COc1ccc(CCNC2(C#N)CCCCC2)cc1OC,-84,
COc1ccccc1OCC(=O)Nc1ccc(Cl)cc1C(=O)c1ccccc1,?,G6PC hep suppr=24;PCK1 hep suppr=80;PGC1a hep suppr=58
COC(=O)C12OCC34C(CC5C(C)=C(O)C(=O)CC5(C)C3C(O)C1O)OC(=O)C(OC(=O)/C=C(\C)C(C)C)C24 (centres undefined),-86,
CCOc1ccc(-c2cc(C)[n+](CCc3ccc(OC)c(OC)c3)c(-c3ccc(OCC)cc3)c2)cc1,230*,
CC[C@H](C)[C@@H]1NC(=O)CNC(=O)c2csc(n2)[C@H](C(C)(C)O)OC(=O)C(C)(C)[C@H](CCCC(C)(Cl)Cl)OC(=O)c2csc1n2,-60,
CC(=O)OC1CC2OC3C=C(C)CCC3(C)C1(C)C21CO1 (centres undefined),-87,
CCC1(CC)C(=O)C=CNC1=O,-56,
C[C@@H]1CN([C@@H](C)CO)C(=O)c2c(c3ccccc3n2C)-c2ccccc2CO[C@@H]1CN(C)C(=O)Oc1ccccc1,?,G6PC hep suppr=488;PCK1 hep suppr=?;PGC1a hep suppr=276
Cc1ccc(C[n+]2c(-c3ccc(C)cc3)cc(-c3ccc(C)cc3)cc2-c2ccc(C)cc2)cc1,-67,
CN1C(=O)/C(=C\c2ccc(N3CCCCC3)o2)C(=O)NC1=S,54*,
COC(=O)C1C2c3ccccc3OC1(C)N=c1s/c(=C/c3cn(C)nc3C)c(=O)n12 (centres undefined),-46,
CC(C)Oc1cccnc1N(C)C1CCN(Cc2ccccc2)CC1,-59,
CCn1nc(-c2cccs2)nc2c(=O)n(C)c(=O)nc1-2,-40,
